The values that follow come from ChEMBL document CHEMBL2396604, “Synthesis and structure activity relationship of tetrahydroisoquinoline-based potentiators of GluN2C and GluN2D containing N-methyl-D-aspartate receptors” (J Med Chem, 2013).

For assay [1], the target named is Ionotropic glutamate receptor NMDA 1/2D (Rattus norvegicus, UniProt P35439+Q62645). Kind of assay: Activity at rat recombinant GluN1/GluN2D receptor assessed as potentiation of glycine/glutamate-induced activation by two-electrode voltage clamp technique. The class given is protein-complex assay. On the technique in general: Two-electrode voltage clamp is typically applied to oocytes expressing channels or transporters.
Sequence of Ionotropic glutamate receptor NMDA 1/2D (Q62645 whole entry, other chains not shown): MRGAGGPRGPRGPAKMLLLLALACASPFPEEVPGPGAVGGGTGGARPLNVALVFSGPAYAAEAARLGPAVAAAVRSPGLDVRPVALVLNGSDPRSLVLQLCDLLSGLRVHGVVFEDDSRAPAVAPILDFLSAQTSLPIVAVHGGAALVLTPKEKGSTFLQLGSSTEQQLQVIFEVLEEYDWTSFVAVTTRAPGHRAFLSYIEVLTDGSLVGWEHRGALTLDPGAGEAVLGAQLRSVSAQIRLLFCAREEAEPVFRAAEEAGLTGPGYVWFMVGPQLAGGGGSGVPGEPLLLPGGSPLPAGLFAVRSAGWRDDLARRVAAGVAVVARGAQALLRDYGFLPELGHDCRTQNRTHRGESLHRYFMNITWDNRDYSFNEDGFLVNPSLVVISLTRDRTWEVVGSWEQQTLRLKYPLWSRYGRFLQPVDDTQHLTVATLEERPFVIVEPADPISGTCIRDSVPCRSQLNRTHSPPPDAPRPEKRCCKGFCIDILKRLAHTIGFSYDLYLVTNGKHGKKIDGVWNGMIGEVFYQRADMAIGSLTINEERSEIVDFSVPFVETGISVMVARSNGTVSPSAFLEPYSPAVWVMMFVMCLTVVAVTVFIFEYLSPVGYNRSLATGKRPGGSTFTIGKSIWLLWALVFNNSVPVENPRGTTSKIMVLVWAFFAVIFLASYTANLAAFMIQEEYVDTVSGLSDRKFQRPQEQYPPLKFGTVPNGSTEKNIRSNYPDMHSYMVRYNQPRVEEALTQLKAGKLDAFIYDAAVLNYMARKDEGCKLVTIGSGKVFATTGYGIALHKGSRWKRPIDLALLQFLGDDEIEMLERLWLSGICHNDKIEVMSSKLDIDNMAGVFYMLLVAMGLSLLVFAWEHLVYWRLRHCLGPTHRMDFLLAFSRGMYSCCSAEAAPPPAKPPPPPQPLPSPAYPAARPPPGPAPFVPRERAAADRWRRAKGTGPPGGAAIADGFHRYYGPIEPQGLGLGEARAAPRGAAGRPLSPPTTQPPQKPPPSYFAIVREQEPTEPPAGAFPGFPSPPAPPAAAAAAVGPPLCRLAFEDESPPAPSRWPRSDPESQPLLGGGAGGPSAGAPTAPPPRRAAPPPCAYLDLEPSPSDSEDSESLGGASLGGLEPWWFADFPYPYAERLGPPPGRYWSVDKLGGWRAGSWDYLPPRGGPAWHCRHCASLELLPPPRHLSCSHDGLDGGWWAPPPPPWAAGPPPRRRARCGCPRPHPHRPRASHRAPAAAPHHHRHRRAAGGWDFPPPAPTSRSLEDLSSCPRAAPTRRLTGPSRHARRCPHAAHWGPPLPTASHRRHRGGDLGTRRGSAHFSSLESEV

The target of assay [2] is Glutamate NMDA receptor; Grin1/Grin2c (Rattus norvegicus, UniProt P35439+Q00961). Kind of assay: Activity at rat recombinant GluN1/GluN2C receptor assessed as potentiation of glycine/glutamate-induced activation by two-electrode voltage clamp technique. It is filed as protein-complex assay.
Sequence of Glutamate NMDA receptor; Grin1/Grin2c (Q00961 whole entry, other chains not shown): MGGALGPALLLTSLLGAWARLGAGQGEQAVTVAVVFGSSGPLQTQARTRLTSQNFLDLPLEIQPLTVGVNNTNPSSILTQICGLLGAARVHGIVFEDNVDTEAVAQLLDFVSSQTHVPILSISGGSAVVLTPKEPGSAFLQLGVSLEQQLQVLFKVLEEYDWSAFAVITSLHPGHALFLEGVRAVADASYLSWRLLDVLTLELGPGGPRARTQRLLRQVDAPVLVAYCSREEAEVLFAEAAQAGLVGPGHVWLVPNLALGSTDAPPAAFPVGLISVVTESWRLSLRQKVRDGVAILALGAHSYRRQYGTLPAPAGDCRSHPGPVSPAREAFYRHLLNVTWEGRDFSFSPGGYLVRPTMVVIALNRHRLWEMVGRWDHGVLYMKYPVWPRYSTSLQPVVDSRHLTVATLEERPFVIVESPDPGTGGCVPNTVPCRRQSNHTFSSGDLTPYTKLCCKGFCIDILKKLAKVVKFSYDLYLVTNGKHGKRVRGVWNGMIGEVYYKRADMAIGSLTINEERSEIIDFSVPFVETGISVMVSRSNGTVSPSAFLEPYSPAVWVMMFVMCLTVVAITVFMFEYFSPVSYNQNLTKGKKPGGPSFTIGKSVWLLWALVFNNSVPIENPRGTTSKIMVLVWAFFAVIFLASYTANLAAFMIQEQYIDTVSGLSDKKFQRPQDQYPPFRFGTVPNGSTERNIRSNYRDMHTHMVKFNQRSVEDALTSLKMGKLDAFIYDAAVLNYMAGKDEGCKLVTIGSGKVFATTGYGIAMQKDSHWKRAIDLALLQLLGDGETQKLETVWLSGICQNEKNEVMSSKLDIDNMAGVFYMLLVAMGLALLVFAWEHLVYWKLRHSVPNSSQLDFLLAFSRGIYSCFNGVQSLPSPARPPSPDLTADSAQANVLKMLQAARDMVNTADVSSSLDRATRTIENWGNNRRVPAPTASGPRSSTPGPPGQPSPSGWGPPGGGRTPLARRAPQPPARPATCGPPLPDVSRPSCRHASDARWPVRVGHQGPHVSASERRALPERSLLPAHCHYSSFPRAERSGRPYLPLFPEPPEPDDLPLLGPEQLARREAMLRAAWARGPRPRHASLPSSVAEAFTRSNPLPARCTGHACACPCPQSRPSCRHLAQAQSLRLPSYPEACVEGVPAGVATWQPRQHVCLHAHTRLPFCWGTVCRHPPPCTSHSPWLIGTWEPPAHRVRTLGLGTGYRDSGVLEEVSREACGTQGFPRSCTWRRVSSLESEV
Assay [3] has as its target Glutamate receptor 1 (Rattus norvegicus) (UniProt P19490). Kind of assay: Activity at rat recombinant GluA1 receptor expressed in Xenopus oocytes assessed as effect on glutamate-induced response by two-electrode voltage clamp technique. As to conditions: Oocyte. The class given is cell-based. The essentials: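 Oocytes injected with 1–5 ng cRNA, kept in Barth's solution at 15°C for 2–5 days. Clamped at -40 mV in 90 NaCl, 1.0 KCl, 0.5 BaCl₂, 0.005 EDTA, 10 HEPES (mM), pH 7.4, 23°C. Receptors activated by 100 µM glutamate with compound co-applied. GluK2 oocytes pretreated with 10 µM concanavalin A for 10 min. DMSO 0.05–0.5% final.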

Active and inactive are the calls of the source. No cut-off for these calls is given here.

Sequence of Glutamate receptor 1 (Rattus norvegicus) (P19490 whole entry): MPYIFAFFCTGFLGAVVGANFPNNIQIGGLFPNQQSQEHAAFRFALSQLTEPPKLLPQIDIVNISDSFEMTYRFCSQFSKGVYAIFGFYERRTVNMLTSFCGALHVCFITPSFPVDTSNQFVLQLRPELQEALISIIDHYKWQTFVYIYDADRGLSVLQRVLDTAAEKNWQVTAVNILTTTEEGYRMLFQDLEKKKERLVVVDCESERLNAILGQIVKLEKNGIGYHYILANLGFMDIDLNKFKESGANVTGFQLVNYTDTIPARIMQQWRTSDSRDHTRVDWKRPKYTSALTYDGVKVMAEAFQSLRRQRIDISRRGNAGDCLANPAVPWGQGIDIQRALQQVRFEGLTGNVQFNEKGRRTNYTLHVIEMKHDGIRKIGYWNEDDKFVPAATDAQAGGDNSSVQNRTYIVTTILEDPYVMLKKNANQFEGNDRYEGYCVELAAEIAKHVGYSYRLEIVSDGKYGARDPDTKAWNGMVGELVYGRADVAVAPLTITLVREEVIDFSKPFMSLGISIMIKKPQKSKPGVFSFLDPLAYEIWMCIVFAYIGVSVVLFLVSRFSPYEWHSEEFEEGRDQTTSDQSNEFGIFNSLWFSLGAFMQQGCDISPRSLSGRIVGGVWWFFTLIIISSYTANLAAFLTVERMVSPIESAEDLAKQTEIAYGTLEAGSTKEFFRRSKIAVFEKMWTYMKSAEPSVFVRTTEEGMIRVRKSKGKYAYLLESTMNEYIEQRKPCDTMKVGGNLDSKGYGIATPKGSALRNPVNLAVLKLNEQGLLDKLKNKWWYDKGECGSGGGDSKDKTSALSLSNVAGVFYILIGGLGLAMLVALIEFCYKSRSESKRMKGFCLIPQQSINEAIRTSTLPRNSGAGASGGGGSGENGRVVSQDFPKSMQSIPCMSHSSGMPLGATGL

For `COc1ccc(OCC2c3ccc(C)cc3CCN2C(=O)c2cccc(Cl)c2)cc1` (racemic), the figures for the EC50 in assay [1] and in assay [2] were 4.7 µM and 5 µM, respectively.
On to `COc1ccc(OCC2c3ccc(OCc4ccccc4)cc3CCN2C(=O)c2cccc(Cl)c2)cc1` (racemic), for which the EC50 in assay [1] and in assay [2] was 0.4 µM throughout.
Consider `COc1ccc(OCC2c3cc4c(cc3CCN2C(=O)c2cccc(Br)c2)OCO4)cc1` (racemic), for which the EC50 in assay [1] is 3.4 µM; in assay [2] it was 3.2 µM.
Consider `COc1ccc(OCC2c3ccc(OC)cc3CCN2C(=O)c2cccc(Cl)c2)cc1` (racemic), for which, in assay [3], the outcome was inactive.
On to `COc1ccc(OCC2c3cc(OC)c(OC)cc3CCN2C(=O)CN2CCOCC2)cc1` (racemic), for which the outcome in assay [3] was inactive.
As for `COc1ccc(OCC2c3ccc(OCc4ccccc4)cc3CCN2C(=O)c2ccccc2)cc1` (racemic), the EC50 in assay [1] turned out to be 2.3 µM; in assay [2], 0.7 µM.
Regarding `COc1ccc(OCC2c3c(cc(OC)cc3OC)CCN2C(=O)c2cccc(Br)c2)cc1` (racemic), the EC50 in assay [1] was found to be 7.8 µM; in assay [2] it was 9 µM.
The matching figures for `COc1ccc(OCC2c3cc(OC)c(OC)cc3CCN2C(=O)c2cccc(C(Cl)Cl)c2)cc1` (racemic): 5.4 µM and 3.7 µM.
For `COc1ccc(OCC2c3cc(OC)c(OC)cc3CCN2C(=O)c2cccc(C#N)c2)cc1` (racemic), the outcome in assay [3] was inactive. Further, the figures for the EC50 in assay [1] and in assay [2] were 7.7 µM and 29 µM, respectively.
For the compound `COc1ccc(OCC2c3cc(OC)c(OC)cc3CCN2C(=O)c2cccc(I)c2)cc1` (racemic), the EC50 in assay [1] was determined as 4.9 µM; in assay [2] it was 4 µM.
With `COc1ccc(OCC2c3cc(OC)c(OC)cc3CCN2C(=O)c2cccc(-c3ccccc3)c2)cc1` (racemic), the EC50 in assay [1] is 3.6 µM; in assay [2] it was 2.9 µM.
For `COc1cc2c(cc1OC)CN(C(=O)c1ccccc1)CC2`, in assay [3], the outcome was inactive.
In the case of `COc1ccc(OCC2c3cc(OC)c(OC)cc3CCN2C(=S)Nc2cccc(C)c2)cc1` (racemic), the EC50 was determined as 4.9 µM in assay [1] and 5.2 µM in assay [2].
Take `COc1ccc(OCC2c3ccc(OC)cc3CCN2C(=O)c2cccc(Br)c2)cc1` (racemic): the outcome in assay [3] was inactive. Besides, the EC50 was found to be 2.9 µM in assay [1] and 2 µM in assay [2].
Regarding `COc1ccc(OCC2c3ccc(C)cc3CCN2C(=O)c2ccccc2)cc1` (racemic), the 50% effective concentration (EC50) in assay [2] turned out to be 24 µM.
Consider `COc1ccc(OCC2c3cc(OC)c(OC)cc3CCN2C(=O)c2ccc(F)c(Cl)c2)cc1` (racemic), for which the EC50 in assay [1] and in assay [2] was 5.3 µM in each case.
Regarding `COc1ccc(/C=C/C2c3cc(OC)c(OC)cc3CCN2C(=O)c2ccccc2)cc1` (racemic), in assay [3], the result was inactive. The concentration giving a half-maximal response (EC50) in assay [1] and in assay [2] was 35 µM each time.
`COc1ccc(OCC2c3ccc(OC)cc3CCN2C(=O)c2cccc(C(C)=O)c2)cc1` (racemic): the concentration giving a half-maximal response (EC50) came to 32 µM in assay [1] and 21 µM in assay [2].
`CCc1ccc(OCC2c3cc(OC)c(OC)cc3CCN2C(=O)c2ccccc2)cc1` (racemic): in assay [2], the EC50 turned out to be 23 µM.
`COc1ccc(OCC2c3ccc(C)cc3CCN2C(=O)c2cccc(Br)c2)cc1` (racemic): the EC50 in assay [1] stood at 3.6 µM; in assay [2] it was 3.2 µM.
For `COc1ccc(OCC2c3ccc(OC)cc3CCN2C(=O)c2ccccc2)cc1` (racemic), the EC50 in assay [1] was found to be 5.7 µM; in assay [2], 7.5 µM.
As for `COc1ccc(OCC2c3cc(OC)c(OC)cc3CCN2C(=O)c2cccs2)cc1` (racemic), the EC50 in assay [2] amounted to 9 µM.
The same measure, in the same setting: in the case of `COc1ccc(OCC2c3cc(OC)c(OC)cc3CCN2C(=O)c2cccc(Cl)c2Cl)cc1` (racemic) it was 1.4 µM.
For the compound `COc1ccc(OCC2c3cc(OC)c(OC)cc3CCN2C(=O)c2ccc(Cl)c(Cl)c2)cc1` (racemic), the EC50 was 24 µM in assay [1] and 21 µM in assay [2].
Consider `COc1ccc(/C=C/C2c3cc(OC)c(OC)cc3CCN2C(=O)c2cccc(Cl)c2)cc1` (racemic), for which the EC50 in assay [1] is 1.3 µM; in assay [2], 1.1 µM.
Turning to `COc1ccc(OCC2c3cc(OC)c(OC)cc3CCN2C(=O)c2ccc(Cl)cc2)cc1` (racemic), the EC50 in assay [2] came out at 4.1 µM.
Take `COc1cc2c(cc1OC)C(COc1ccc(N(C)C)cc1)N(C(=O)c1cccc(Br)c1)CC2` (racemic): the concentration for a half-maximal effect (EC50) in assay [2] worked out at 12 µM.
Consider `COc1ccc(OCC2c3cc(OC)c(OC)cc3CCN2C(=O)c2cccc(C)c2)cc1` (racemic), for which the figures for the EC50 in assay [1] and in assay [2] were 5.5 µM and 6.2 µM, respectively.
For the compound `COc1ccc(/C=C/C2c3ccc(OC)cc3CCN2C(=O)c2cccc(Br)c2)cc1` (racemic), the result in assay [3] was inactive. Besides, the half-maximal effective concentration (EC50) in assay [1] was found to be 1.7 µM; in assay [2] it was 1.5 µM.
With `COc1cc2c(cc1OC)C(COc1ccc(SC)cc1)N(C(=O)c1cccc(Cl)c1)CC2` (racemic), the half-maximal effective concentration (EC50) amounted to 5.3 µM in assay [1] and 5.1 µM in assay [2].
For `COc1ccc(OCC2c3cc(OC)c(OC)cc3CCN2C(=O)c2cc(Cl)cc(Cl)c2)cc1` (racemic), in assay [3], the outcome was inactive. For the same compound, the values for the half-maximal effective concentration (EC50) in assay [1] and in assay [2] were 1.9 µM and 4.8 µM, respectively.
Regarding `COc1ccc(/C=C/C2c3cc(OC)c(OC)cc3CCN2C(=O)c2cccc(Br)c2)cc1` (racemic), the result in assay [3] was inactive. Also, the EC50 in assay [1] and in assay [2] was 2.8 µM in each case.
With `COc1ccc(OCC2c3cc4c(cc3CCN2C(=O)c2cccc(Cl)c2)OCO4)cc1` (racemic), the outcome in assay [3] was inactive. The EC50 was found to be 7.4 µM in assay [1] and 16 µM in assay [2].
Regarding `COc1ccc(OCC2c3c(cc(OC)cc3OC)CCN2C(=O)c2ccccc2)cc1` (racemic), the half-maximal effective concentration (EC50) is 14 µM in assay [1] and 10 µM in assay [2].
As for `COc1ccc(OCC2c3c(cc(OC)cc3OC)CCN2C(=O)c2cccc(Cl)c2)cc1` (racemic), the concentration giving a half-maximal response (EC50) in assay [1] came out at 9.2 µM.
`COc1ccc(OCC2c3cc(C)c(C)cc3CCN2C(=O)c2cccc(Cl)c2)cc1` (racemic): the concentration for a half-maximal effect (EC50) in assay [1] stood at 1.5 µM; in assay [2], 1.4 µM.
For `COc1ccc(/C=C/C2c3ccc(OC)cc3CCN2C(=O)c2cccc(Cl)c2)cc1` (racemic), the result in assay [3] was inactive. Besides, the EC50 in assay [1] and in assay [2] was 1 µM throughout.
`COc1ccc(CCC2c3cc(OC)c(OC)cc3CCN2C(=O)c2cccc(Cl)c2)cc1` (racemic): the result in assay [3] was inactive.
On to `COc1cc2c(cc1OC)C(COc1ccc(N(C)C)cc1)N(C(=O)c1cccc(Cl)c1)CC2` (racemic), for which the EC50 in assay [2] worked out at 35 µM.
As to `COc1ccc(CCC2c3cc(OC)c(OC)cc3CCN2C(=O)c2cccc(Br)c2)cc1` (racemic), the outcome in assay [3] was inactive. Further, the concentration giving a half-maximal response (EC50) in assay [1] is 15 µM; in assay [2], 11 µM.
Take `COc1ccc(OCC2c3cc(C)c(C)cc3CCN2C(=O)c2cccc(Br)c2)cc1` (racemic): the EC50 in assay [1] is 1.1 µM; in assay [2] it was 0.9 µM.

By EC50 is commonly meant the midpoint of the concentration-response curve.
